Laboratory results as given in ChEMBL document CHEMBL1828576, “Synthesis of new six- and seven-membered 1-N-iminosugars as promising glycosidase inhibitors” (Bioorg Med Chem, 2011).
Calls of active or inactive are those of the source. The calls are words filed in the database; no cut-off is given here.

Experiments:
[1] = Inhibition of Geobacillus toebii BK1 alpha-galactosidase assessed as residual hydrolysis of p-nitrophenyl-alpha-D-galactopyranoside pre-incubated for 1 hr by spectrometric analysis
Outline: (§1)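 The enzyme was pre-incubated with inhibitor (10 µM to 1000 µM) for 1 h at 60 °C at the enzyme's optimal pH. The reaction was started with 2 mM p-nitrophenyl glycopyranoside made up in 0.025 M citrate buffer, pH 4.0. It was stopped with 0.05 M borate buffer, pH 9.8, and released p-nitrophenol was read at 405 nm against inhibitor-free controls. Ki and inhibition type came from Lineweaver–Burk plots.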

Canavalia ensiformis [2] = test: Inhibition of jack bean N-acetyl-beta-D-glucosaminidase assessed as p-nitrophenol release at 1 mM pre-incubated for 1 hr by spectrometric analysis
Outline: (§2)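 Each enzyme was pre-incubated with inhibitor (10 µM to 1000 µM) at its optimal pH for 1 h at 37 °C. Hydrolysis was initiated with 2 mM p-nitrophenyl glycopyranoside substrate prepared in 0.025 M citrate, pH 4.0, and quenched with 0.05 M borate, pH 9.8. p-Nitrophenol was read at 405 nm, with controls lacking inhibitor run in parallel. Ki and mode of inhibition were derived from Lineweaver–Burk plots.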

Prunus dulcis [3] = test: Inhibition of almond seed beta-galactosidase assessed as residual hydrolysis of p-nitrophenyl-beta-D-galactopyranoside at 1 mM pre-incubated for 1 hr by Lineweaver-Burk plot analysis; outline: as §2
Prunus dulcis [4] = test: Inhibition of almond seed beta-glucosidase assessed as residual hydrolysis of p-nitrophenyl-beta-D-glucopyranoside at 1 mM pre-incubated for 1 hr by Lineweaver-Burk plot analysis; outline: as §2
Saccharomyces cerevisiae = test: Inhibition of baker's yeast alpha-glucosidase assessed as residual hydrolysis of p-nitrophenyl-alpha-D-glucopyranoside at 1 mM pre-incubated for 1 hr by Lineweaver-Burk plot analysis; outline: as §2
Geobacillus toebii [5] = test: Competitive inhibition of Geobacillus toebii BK1 alpha-galactosidase assessed as residual hydrolysis of p-nitrophenyl-alpha-D-galactopyranoside pre-incubated for 1 hr by Lineweaver-Burk plot analysis; outline: as §1
Canavalia ensiformis [6] = test: Inhibition of jack bean alpha-mannosidase assessed as residual hydrolysis of p-nitrophenyl-alpha-D-mannopyranoside at 1 mM pre-incubated for 1 hr by Lineweaver-Burk plot analysis; outline: as §2
Canavalia ensiformis [7] = test: Inhibition of jack bean N-acetyl-beta-D-glucosaminidase assessed as p-nitrophenol release at 1 mM pre-incubated for 1 hr by Lineweaver-Burk plot analysis; outline: as §2
[8] = Inhibition of Geobacillus toebii BK1 alpha-galactosidase assessed as residual hydrolysis of p-nitrophenyl-alpha-D-galactopyranoside pre-incubated for 1 hr by Lineweaver-Burk plot analysis; outline: as §1
Geobacillus toebii [9] = test: Inhibition of Geobacillus toebii BK1 alpha-galactosidase assessed as residual hydrolysis of p-nitrophenyl-alpha-D-galactopyranoside at 1 mM pre-incubated for 1 hr by Lineweaver-Burk plot analysis; outline: as §1
[10] = Inhibition of baker's yeast alpha-glucosidase assessed as residual hydrolysis of p-nitrophenyl-alpha-D-glucopyranoside pre-incubated for 1 hr by Lineweaver-Burk plot analysis; parameters: species or system Saccharomyces cerevisiae; outline: as §2
[11] = Inhibition of baker's yeast alpha-glucosidase assessed as residual hydrolysis of p-nitrophenyl-alpha-D-glucopyranoside pre-incubated for 1 hr by spectrometric analysis; parameters: species or system Saccharomyces cerevisiae; outline: as §2
[12] = Inhibition of sweet almond beta-glucosidase; parameters: species or system Prunus dulcis; outline: as §2

IC50 [1] [µM]	inhibition (Canavalia ensiformis [2]) [%]	inhibition (Prunus dulcis [3])	inhibition (Prunus dulcis [4])	inhibition (Saccharomyces cerevisiae)	inhibition (Geobacillus toebii [5])	inhibition (Canavalia ensiformis [6])	inhibition (Canavalia ensiformis [7])	Ki [8] [µM]	inhibition (Geobacillus toebii [9])	Ki [10] [µM]	IC50 [11] [µM]	Ki [12] [µM]	Compound
50	< 50	inactive	inactive	inactive	Active	inactive	inactive	54					CN1C[C@@H](CCO)[C@@H](O)[C@H](O)C1
	< 50	inactive	inactive			inactive	inactive		inactive	131	675		OCC[C@@H]1CNC[C@H](O)[C@@H](O)[C@@H]1O
												0.11	OC[C@H]1CNC[C@@H](O)[C@@H]1O [AFEGOSTAT]
65	< 50	inactive	inactive	inactive	Active	inactive	inactive	66					OCC[C@@H]1CNC[C@@H](O)[C@@H]1O
